Reference: ChEMBL document CHEMBL2331396, “Exploration of 1-(3-chloro-4-(4-oxo-4H-chromen-2-yl)phenyl)-3-phenylurea derivatives as selective dual inhibitors of Raf1 and JNK1 kinases for anti-tumor treatment” (Bioorg Med Chem, 2013)
Each block holds one compound with its values, some of them ahead of it. Calls of active or inactive are those of the source. The calls are words filed in the database; no cut-off is given here.

Legend:
[1] = Cytotoxicity against human HL7702 cells assessed as inhibition rate at 100 uM measured after 48 hrs by MTT assay; format: cell-based, L02; conditions: read-out: INH
Outline: (§1)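 Normal liver cells were grown in DMEM with 10% FBS plus penicillin/streptomycin at 37 °C, 5% CO₂. They were seeded at 5 × 10⁵ cells/mL and incubated 24 h. Compounds from DMSO stock were added at final 50 or 100 µM (DMSO <1%), in triplicate, for 48 h. MTT was added for 4 h, formazan dissolved in DMSO, A495 read, and inhibition rate calculated.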

[2] = Cytotoxicity against human QSG7701 cells assessed as inhibition rate at 100 uM measured after 48 hrs by MTT assay; format: cell-based; conditions: read-out: INH; outline: as §1
[3] = Cytotoxicity against human QSG7701 cells assessed as inhibition rate at 50 uM measured after 48 hrs by MTT assay; format: cell-based; conditions: read-out: INH; outline: as §1
[4] = system: HepG2; assay: Antiproliferative activity against human HepG2 cells assessed as growth inhibition measured after 48 hrs by MTT assay; format: functional, cell-based; conditions: HepG2, 48 h
Outline: (§2)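 Compounds dissolved in DMSO and diluted in medium to final 0.5–50 µM (final DMSO <1%). Cells were grown in DMEM with 10% FBS, penicillin and streptomycin at 37 °C, 5% CO₂. They were seeded at 5 × 10⁵ cells/mL, incubated 24 h, then treated in triplicate per concentration for 48 h. MTT was added for 4 h, formazan dissolved in DMSO, absorbance read at 495 nm, and IC50 derived.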

[5] = system: HCT-116; assay: Antiproliferative activity against human HCT116 cells assessed as growth inhibition measured after 48 hrs by MTT assay; format: functional, cell-based; conditions: HCT-116, 48 h; outline: as §2
[6] = system: A549; assay: Antiproliferative activity against human A549 cells assessed as growth inhibition measured after 48 hrs by MTT assay; format: functional, cell-based; conditions: A549, 48 h; outline: as §2
[7] = Cytotoxicity against human HL7702 cells assessed as inhibition rate at 50 uM measured after 48 hrs by MTT assay; format: cell-based, L02; conditions: read-out: INH; outline: as §1
[8] = target: Mitogen-activated protein kinase 14 (Homo sapiens) (UniProt Q16539); assay: Inhibition of p38-alpha (unknown origin) at 50 uM
Outline: (§3)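 Kinase-Glo Plus luminescent assay. Enzyme, substrate, ATP and compound were mixed in 25 mM HEPES pH 7.4 with 10 mM MgCl₂ and incubated 1 h at 30 °C. The reaction was stopped with an equal volume of Kinase-Glo Plus reagent. Luminescence reflects remaining ATP, inversely related to kinase activity, and is reported as percent inhibition at a single concentration.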

[9] = target: RAF proto-oncogene serine/threonine-protein kinase (Homo sapiens) (UniProt P04049); assay: Inhibition of Raf1 (unknown origin) at 50 uM; outline: as §3
[10] = target: Mitogen-activated protein kinase 8 (Homo sapiens) (UniProt P45983); assay: Inhibition of JNK1 (unknown origin) at 50 uM
Outline: (§4)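 Luminescent Kinase-Glo Plus assay. Enzyme, substrate, ATP and compound were mixed in pH 7.4 buffer containing 25 mM HEPES and 10 mM MgCl2, then incubated at 30 °C for 1 h. An equal volume of Kinase-Glo Plus reagent stopped the reaction before luminescence was read. Signal tracks remaining ATP and runs inversely to kinase activity; results are given as percent inhibition.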

[11] = system: HepG2; assay: Cell cycle arrest in human HepG2 cells assessed as cells at G0/G1 phase at 10 uM measured after 12 hrs by flow cytometric analysis; format: functional
[12] = target: RAF proto-oncogene serine/threonine-protein kinase (Homo sapiens) (UniProt P04049); assay: Inhibition of Raf1 in human HepG2 cells assessed as ERK1/2 phosphorylation at 10 uM measured after 2 hrs by Western blot analysis; format: cell-based; conditions: in the assay text read “4 hrs” for “2 hrs”
Outline: (§5)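 Cells were lysed on ice for 50 min in HEPES pH 7.9/KCl/EDTA/NP-40 buffer with Na₃VO₄, NaF and protease inhibitors. Protein was quantified by Coomassie, run on 15% SDS-PAGE and transferred to PVDF. Membranes were blocked in 5% milk for 2 h and probed with total/phospho ERK1/2 or c-Jun antibodies for 2 h at room temperature. Detection was by HRP secondary antibody and chemiluminescence.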

[13] = system: HepG2; assay: Induction of human HepG2 cells assessed as early apoptotic cells at 10 uM measured after 36 hrs by Annexin VFITC/PI assay; format: functional
[14] = system: HepG2; assay: Cell cycle arrest in human HepG2 cells assessed as cells at G2+M phase at 10 uM measured after 12 hrs by flow cytometric analysis; format: functional
[15] = system: HepG2; assay: Cell cycle arrest in human HepG2 cells assessed as cells at S phase at 10 uM measured after 48 hrs by flow cytometric analysis; format: functional
[16] = system: HepG2; assay: Cell cycle arrest in human HepG2 cells assessed as cells at G2+M phase at 10 uM measured after 24 hrs by flow cytometric analysis; format: functional
[17] = target: Mitogen-activated protein kinase 8 (Homo sapiens) (UniProt P45983); assay: Inhibition of JNK1 in human HepG2 cells assessed as c-Jun phosphorylation at 10 uM measured after 2 hrs by Western blot analysis; format: cell-based; outline: as §5
[18] = system: HepG2; assay: Induction of human HepG2 cells assessed as early apoptotic cells at 10 uM measured after 24 hrs by Annexin VFITC/PI assay; format: functional
[19] = system: HepG2; assay: Induction of human HepG2 cells assessed as late apoptotic cells at 10 uM measured after 36 hrs by Annexin VFITC/PI assay; format: functional
[20] = system: HepG2; assay: Induction of human HepG2 cells assessed as late apoptotic cells at 10 uM measured after 24 hrs by Annexin VFITC/PI assay; format: functional
[21] = system: HepG2; assay: Induction of human HepG2 cells assessed as late apoptotic cells at 10 uM measured after 12 hrs by Annexin VFITC/PI assay; format: functional
[22] = system: HepG2; assay: Cell cycle arrest in human HepG2 cells assessed as cells at G2+M phase at 10 uM measured after 36 hrs by flow cytometric analysis; format: functional
[23] = system: HepG2; assay: Cell cycle arrest in human HepG2 cells assessed as cells at G2+M phase at 10 uM measured after 48 hrs by flow cytometric analysis; format: functional
[24] = target: Mitogen-activated protein kinase 1 (Homo sapiens) (UniProt P28482); conditions: at 50 µM
[25] = system: HepG2; assay: Induction of human HepG2 cells assessed as late apoptotic cells at 10 uM measured after 48 hrs by Annexin VFITC/PI assay; format: functional
[26] = system: HepG2; assay: Induction of human HepG2 cells assessed as early apoptotic cells at 10 uM measured after 12 hrs by Annexin VFITC/PI assay; format: functional
[27] = target: Mitogen-activated protein kinase 3 (Homo sapiens) (UniProt P27361); assay: Inhibition of ERK1 (unknown origin) at 50 uM; outline: as §4
[28] = system: HepG2; assay: Cell cycle arrest in human HepG2 cells assessed as cells at G0/G1 phase at 10 uM measured after 36 hrs by flow cytometric analysis; format: functional
[29] = system: HepG2; assay: Cell cycle arrest in human HepG2 cells assessed as cells at G0/G1 phase at 10 uM measured after 48 hrs by flow cytometric analysis; format: functional
[30] = system: HepG2; assay: Cell cycle arrest in human HepG2 cells assessed as cells at S phase at 10 uM measured after 12 hrs by flow cytometric analysis; format: functional
[31] = system: HepG2; assay: Cell cycle arrest in human HepG2 cells assessed as cells at S phase at 10 uM measured after 36 hrs by flow cytometric analysis; format: functional
[32] = system: HepG2; assay: Induction of human HepG2 cells assessed as early apoptotic cells at 10 uM measured after 48 hrs by Annexin VFITC/PI assay; format: functional
[33] = system: HepG2; assay: Cell cycle arrest in human HepG2 cells assessed as cells at G0/G1 phase at 10 uM measured after 24 hrs by flow cytometric analysis; format: functional
[34] = target: Mitogen-activated protein kinase 8 (Homo sapiens) (UniProt P45983); assay: Inhibition of JNK1 in human HepG2 cells assessed as inhibition of methyl methane sulfonate-induced c-Jun phosphorylation at 100 uM measured after 2 hrs by Western blot analysis; format: cell-based; outline: as §5
[35] = system: HepG2; assay: Cell cycle arrest in human HepG2 cells assessed as cells at S phase at 10 uM measured after 24 hrs by flow cytometric analysis; format: functional

Sequence of RAF proto-oncogene serine/threonine-protein kinase (Homo sapiens) (P04049 whole entry): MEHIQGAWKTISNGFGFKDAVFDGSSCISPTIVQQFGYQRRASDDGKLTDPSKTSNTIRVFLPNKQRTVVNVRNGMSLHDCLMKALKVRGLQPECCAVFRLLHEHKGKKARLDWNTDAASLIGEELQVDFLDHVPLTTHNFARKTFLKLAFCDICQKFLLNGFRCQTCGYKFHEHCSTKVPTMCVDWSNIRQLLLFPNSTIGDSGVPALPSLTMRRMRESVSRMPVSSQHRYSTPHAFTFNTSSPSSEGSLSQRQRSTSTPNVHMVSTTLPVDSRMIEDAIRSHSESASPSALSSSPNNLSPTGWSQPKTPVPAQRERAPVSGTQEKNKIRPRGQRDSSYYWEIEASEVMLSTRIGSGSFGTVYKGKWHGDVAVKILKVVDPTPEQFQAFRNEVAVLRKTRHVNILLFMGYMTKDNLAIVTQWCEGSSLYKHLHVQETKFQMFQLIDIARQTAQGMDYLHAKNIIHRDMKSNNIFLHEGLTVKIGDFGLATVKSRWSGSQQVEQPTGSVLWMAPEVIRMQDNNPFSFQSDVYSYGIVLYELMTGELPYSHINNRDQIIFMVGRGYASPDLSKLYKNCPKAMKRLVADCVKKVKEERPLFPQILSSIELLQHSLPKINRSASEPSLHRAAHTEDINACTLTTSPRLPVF
Sequence of Mitogen-activated protein kinase 8 (Homo sapiens) (P45983 whole entry): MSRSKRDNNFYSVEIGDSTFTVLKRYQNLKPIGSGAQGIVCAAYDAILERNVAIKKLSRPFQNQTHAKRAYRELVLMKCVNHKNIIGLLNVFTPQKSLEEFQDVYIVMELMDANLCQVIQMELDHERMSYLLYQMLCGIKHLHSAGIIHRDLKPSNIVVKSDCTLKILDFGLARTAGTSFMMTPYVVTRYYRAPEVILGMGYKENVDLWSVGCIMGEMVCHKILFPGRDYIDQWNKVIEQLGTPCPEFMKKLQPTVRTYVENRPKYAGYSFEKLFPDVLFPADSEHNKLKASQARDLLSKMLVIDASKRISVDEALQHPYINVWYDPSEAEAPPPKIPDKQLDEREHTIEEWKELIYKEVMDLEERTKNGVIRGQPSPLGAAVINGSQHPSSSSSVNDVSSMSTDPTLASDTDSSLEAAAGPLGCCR
Sequence of Mitogen-activated protein kinase 14 (Homo sapiens) (Q16539 whole entry): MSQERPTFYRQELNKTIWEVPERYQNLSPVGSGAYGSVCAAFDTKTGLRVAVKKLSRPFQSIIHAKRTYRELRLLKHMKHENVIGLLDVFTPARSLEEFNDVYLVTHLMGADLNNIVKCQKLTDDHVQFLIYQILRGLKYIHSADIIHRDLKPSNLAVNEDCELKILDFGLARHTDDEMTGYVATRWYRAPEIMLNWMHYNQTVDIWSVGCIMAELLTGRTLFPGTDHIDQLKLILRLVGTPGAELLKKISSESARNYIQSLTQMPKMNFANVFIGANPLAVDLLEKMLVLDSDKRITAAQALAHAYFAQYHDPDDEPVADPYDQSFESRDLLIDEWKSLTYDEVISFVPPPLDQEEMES
Sequence of Mitogen-activated protein kinase 1 (Homo sapiens) (P28482 whole entry): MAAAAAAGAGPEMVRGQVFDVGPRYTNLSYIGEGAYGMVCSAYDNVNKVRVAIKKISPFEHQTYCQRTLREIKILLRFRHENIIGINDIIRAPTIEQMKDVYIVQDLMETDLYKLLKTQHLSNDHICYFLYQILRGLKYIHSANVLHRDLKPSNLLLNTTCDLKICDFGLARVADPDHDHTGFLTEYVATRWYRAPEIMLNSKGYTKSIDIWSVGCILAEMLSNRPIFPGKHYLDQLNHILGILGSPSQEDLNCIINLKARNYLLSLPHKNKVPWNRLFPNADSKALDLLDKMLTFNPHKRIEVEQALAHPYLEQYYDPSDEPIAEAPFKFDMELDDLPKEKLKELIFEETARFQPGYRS
Sequence of Mitogen-activated protein kinase 3 (Homo sapiens) (P27361 whole entry): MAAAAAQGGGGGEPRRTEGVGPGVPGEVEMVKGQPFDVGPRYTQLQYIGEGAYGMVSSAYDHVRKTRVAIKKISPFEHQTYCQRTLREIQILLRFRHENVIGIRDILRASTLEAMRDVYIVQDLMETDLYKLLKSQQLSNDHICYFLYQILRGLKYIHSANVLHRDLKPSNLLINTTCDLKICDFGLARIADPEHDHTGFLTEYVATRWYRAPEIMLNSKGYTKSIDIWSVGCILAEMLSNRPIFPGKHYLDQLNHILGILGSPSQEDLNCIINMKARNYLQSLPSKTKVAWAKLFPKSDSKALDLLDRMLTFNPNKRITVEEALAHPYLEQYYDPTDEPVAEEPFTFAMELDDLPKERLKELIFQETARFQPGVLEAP

Compound: COc1ccc2oc(-c3ccc(NC(=O)Nc4cccc(Cl)c4)cc3Cl)cc(=O)c2c1
cytotoxicity at 48 h, 100 µM [1]: 40.6%
cytotoxicity at 48 h, 100 µM [2]: 30.1%
cytotoxicity at 48 h, 50 µM [3]: 15.9%
IC50 [4]: 26.3 µM
IC50 [5]: 9.6 µM
IC50 [6]: 11 µM
cytotoxicity at 48 h, 50 µM [7]: 35.7%

Compound: Nc1ccc(-c2cc(=O)c3ccc(O)cc3o2)c(Cl)c1
inhibition [8]: inactive
inhibition [9]: inactive

Compound: CCc1ccc2oc(-c3ccc(NC(=O)Nc4ccc(Cl)cc4)cc3Cl)cc(=O)c2c1
cytotoxicity at 48 h, 100 µM [1]: 28.3%
inhibition [10]: 67.4%
Activity [11]: 69.43%
inhibition [12]: Active
Activity [13]: 0.46%
Activity [14]: 8.81%
cytotoxicity at 48 h, 100 µM [2]: 31.8%
Activity [15]: 20.57%
Activity [16]: 9.38%
inhibition [17]: inactive
Activity [18]: 0.44%
inhibition [8]: 13.5%
Activity [19]: 1.37%
Activity [20]: 1.2%
Activity [21]: 1.22%
Activity [22]: 9.14%
Activity [23]: 13.43%
inhibition [24]: inactive
Activity [25]: 1.28%
cytotoxicity at 48 h, 50 µM [3]: 23.7%
IC50 [4]: 8.3 µM
Activity [26]: 0.27%
IC50 [5]: 28.7 µM
inhibition [27]: inactive
inhibition [9]: 65.6%
Activity [28]: 52.83%
Activity [29]: 52.83%
IC50 [6]: > 50 µM
cytotoxicity at 48 h, 50 µM [7]: 18.7%
Activity [30]: 19.92%
Activity [31]: 24.69%
Activity [32]: 0.55%
Activity [33]: 62.29%
inhibition [34]: Active
Activity [35]: 21.77%

Compound: CNC(=O)c1cc(Oc2ccc(NC(=O)Nc3ccc(Cl)c(C(F)(F)F)c3)cc2)ccn1 [SORAFENIB]
cytotoxicity at 48 h, 100 µM [1]: 20.2%
cytotoxicity at 48 h, 100 µM [2]: 23.2%
cytotoxicity at 48 h, 50 µM [3]: 4.2%
IC50 [4]: 5 µM
IC50 [5]: 2.3 µM
inhibition [9]: 101%
IC50 [6]: 4.5 µM
cytotoxicity at 48 h, 50 µM [7]: 5.3%

More lines, main results first:

IC50 [4]: 30.7 µM
IC50 [5]: 27.9 µM
IC50 [6]: > 50 µM
Compound: CCc1ccc2oc(-c3ccc(NC(=O)Nc4cccc(Cl)c4)cc3Cl)cc(=O)c2c1
cytotoxicity at 48 h, 100 µM [1]: 37.2%
cytotoxicity at 48 h, 100 µM [2]: 18%
cytotoxicity at 48 h, 50 µM [3]: 12.6%
cytotoxicity at 48 h, 50 µM [7]: 9.4%

IC50 [4]: 31.7 µM
IC50 [5]: 24.2 µM
IC50 [6]: > 50 µM
Compound: O=C(Nc1cccc(Cl)c1)Nc1ccc(-c2cc(=O)c3cc(F)ccc3o2)c(Cl)c1
cytotoxicity at 48 h, 100 µM [1]: 54.2%
cytotoxicity at 48 h, 100 µM [2]: 57.7%
cytotoxicity at 48 h, 50 µM [3]: 26.8%
cytotoxicity at 48 h, 50 µM [7]: 20.1%

IC50 [4]: 9.7 µM
IC50 [5]: 25.4 µM
IC50 [6]: 14 µM
Compound: O=C(Nc1cccc(Cl)c1)Nc1ccc(-c2cc(=O)c3ccccc3o2)c(Cl)c1
cytotoxicity at 48 h, 100 µM [1]: 47.1%
cytotoxicity at 48 h, 100 µM [2]: 62.4%
cytotoxicity at 48 h, 50 µM [3]: 48.9%
cytotoxicity at 48 h, 50 µM [7]: 26.8%
